From ChEMBL document CHEMBL2150901, “Synthesis and biological activity of tricyclic cycloalkylimidazo-, pyrimido- and diazepinopurinediones” (Eur J Med Chem, 2011)
Calls of active or inactive are those of the source. The calls are words filed in the database; no cut-off is given here.

Legend:
Rattus norvegicus [1] = assay: Anticonvulsant activity in Sprague-Dawley albino rat assessed as protection against subcutaneous pentylenetetrazole-induced seizures at 50 mg/kg, po after 1 hr; format: functional, organism-based; design: dose 50 mg/kg
Procedure, shortened: (§1)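 Male Sprague-Dawley albino rats (100–150 g), groups of 4. Oral suspension in 0.5% methylcellulose/water. Protection assessed by maximal electroshock or subcutaneous pentylenetetrazole; motor impairment by rotorod. Time points 0.25–4 h. Value is protected (or toxic)/tested animals.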

Mus musculus [2] = assay: Anticonvulsant activity in F1 albino mouse assessed as protection against maximal electroshock-induced seizures at 300 mg/kg, ip after 0.5 hrs; format: functional, organism-based; design: dose 300 mg/kg
Procedure, shortened: (§2)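 Male albino F-1 mice (18–25 g), groups of 1–5 (rotorod 2–8). Compound given ip as a suspension in 0.5% methylcellulose at 30, 100 and 300 mg/kg. Seizures by maximal electroshock or subcutaneous pentylenetetrazole; neurotoxicity by rotorod. Read at 0.5 and 4 h, with some at 0.25, 1 and 2 h. Value is the minimum active dose, with protected (or toxic)/tested animals.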

Mus musculus [3] = assay: Anticonvulsant activity in F1 albino mouse assessed as protection against subcutaneous pentylenetetrazole-induced seizures at 300 mg/kg, ip after 1 hr; format: functional, organism-based; design: dose 300 mg/kg; procedure, shortened: as §2
[4] = target: T1, Adenosine receptor A3 (Homo sapiens) (UniProt P0DMS8); assay: Displacement of [3H]PSB-11 from human recombinant adenosine A3 receptor expressed in CHO cells at 10 uM; format: cell-based
T1 sequence (whole entry): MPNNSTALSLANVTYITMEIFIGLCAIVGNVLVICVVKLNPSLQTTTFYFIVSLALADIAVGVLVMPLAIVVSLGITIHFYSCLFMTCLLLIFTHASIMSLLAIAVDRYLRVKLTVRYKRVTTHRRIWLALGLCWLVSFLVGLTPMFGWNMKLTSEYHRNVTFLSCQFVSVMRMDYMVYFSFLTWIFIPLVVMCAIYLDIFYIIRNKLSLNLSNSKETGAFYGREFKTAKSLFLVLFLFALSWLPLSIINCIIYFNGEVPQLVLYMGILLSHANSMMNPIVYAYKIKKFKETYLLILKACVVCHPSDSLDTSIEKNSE
Procedure, shortened: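 CHO cell membranes expressing the human receptor. Radioligands: A1 [3H]CCPA; A2B [3H]ZM241385 or [3H]PSB-603; A3 [3H]PSB-11. […] Potent compounds run at 6–7 concentrations spanning 3 orders of magnitude; Ki ± SEM.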

Mus musculus [5] = assay: Anticonvulsant activity in F1 albino mouse assessed as protection against subcutaneous pentylenetetrazole-induced seizures at 300 mg/kg, ip after 0.25 hrs; format: functional, organism-based; design: dose 300 mg/kg; procedure, shortened: as §2
Mus musculus [6] = assay: Anticonvulsant activity in F1 albino mouse assessed as protection against subcutaneous pentylenetetrazole-induced seizures at 300 mg/kg, ip after 4 hrs; format: functional, organism-based; design: dose 300 mg/kg; procedure, shortened: as §2
Mus musculus [7] = assay: Anticonvulsant activity in F1 albino mouse assessed as protection against subcutaneous pentylenetetrazole-induced seizures at 100 mg/kg, ip after 0.5 hrs; format: functional, organism-based; design: dose 100 mg/kg; procedure, shortened: as §2
Adenosine receptor A2a [8] = target: Adenosine receptor A2a (Homo sapiens, UniProt P29274); assay: Displacement of [3H]MSX-2 from human recombinant adenosine A2A receptor expressed in CHO cells; format: cell-based
Sequence of Adenosine receptor A2a (Homo sapiens, UniProt P29274) (P29274 whole entry): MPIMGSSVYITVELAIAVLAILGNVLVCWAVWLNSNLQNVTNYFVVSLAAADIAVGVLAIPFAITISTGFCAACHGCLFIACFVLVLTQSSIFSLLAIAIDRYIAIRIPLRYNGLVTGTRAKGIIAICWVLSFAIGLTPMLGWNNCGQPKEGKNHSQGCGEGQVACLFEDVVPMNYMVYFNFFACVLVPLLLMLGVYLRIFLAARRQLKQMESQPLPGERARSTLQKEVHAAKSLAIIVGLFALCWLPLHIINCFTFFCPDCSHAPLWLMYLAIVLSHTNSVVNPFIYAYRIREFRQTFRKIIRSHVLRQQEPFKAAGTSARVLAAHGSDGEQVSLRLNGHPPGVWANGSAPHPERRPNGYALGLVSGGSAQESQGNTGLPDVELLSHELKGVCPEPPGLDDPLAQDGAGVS

Rattus norvegicus [9] = assay: Neurotoxicity in Sprague-Dawley albino rat assessed as minimal motor impairment at 30 mg/kg, po after 4 hrs by rotorod test; format: toxicity, organism-based; design: dose 30 mg/kg, route oral; details: in vivo
Procedure, shortened: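 Male Sprague-Dawley albino rats (100–150 g), groups of 4, dosed orally with a suspension in 0.5% methylcellulose/water. Neurotoxicity was scored as minimal motor impairment on the rotorod at 0.25, 0.5, 1 and 4 h. Results are reported as animals showing toxicity per animals tested.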

Mus musculus [10] = assay: Neurotoxicity in F1 albino mouse assessed as minimal motor impairment at 300 mg/kg, ip after 1 hr by rotorod test; format: toxicity, organism-based; design: dose 300 mg/kg, route intraperitoneal; details: in vivo; procedure, shortened: as §2
Rattus norvegicus [11] = species on record: Rattus norvegicus; assay: Selectivity ratio of Ki for adenosine A1 receptor in rat brain cortical membrane to Ki for adenosine A2A receptor in rat brain striatal membrane; format: cell membranes
Procedure, shortened: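 Ki ratios from radioligand competition binding. Rat A1 used brain cortical membranes and rat A2A used brain striatal membranes. Human A1 and A2A used membranes of CHO cells expressing the receptors. A1 radioligand [³H]CCPA; A2A radioligand [³H]MSX-2. Potent compounds were tested at 6–7 concentrations spanning 3 orders of magnitude.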

Rattus norvegicus [12] = assay: Neurotoxicity in Sprague-Dawley albino rat assessed as minimal motor impairment at 30 mg/kg, po after 0.25 hrs by rotorod test; format: toxicity, organism-based; design: dose 30 mg/kg, route oral; details: in vivo; procedure, shortened: as §1
Rattus norvegicus [13] = assay: Neurotoxicity in Sprague-Dawley albino rat assessed as minimal motor impairment at 30 mg/kg, po after 0.5 hrs by rotorod test; format: toxicity, organism-based; design: dose 30 mg/kg, route oral; details: in vivo; procedure, shortened: as §1
Rattus norvegicus [14] = assay: Anticonvulsant activity in Sprague-Dawley albino rat assessed as protection against maximal electroshock-induced seizures at 30 mg/kg, po after 4 hrs; format: functional, organism-based; design: dose 30 mg/kg; procedure, shortened: as §1
Adenosine receptor A2a [15] = target: Adenosine receptor A2a (Rattus norvegicus, UniProt P30543); assay: Displacement of [3H]MSX-2 from adenosine A2A receptor in rat brain striatal membrane; format: cell membranes
Sequence of Adenosine receptor A2a (Rattus norvegicus, UniProt P30543) (P30543 whole entry): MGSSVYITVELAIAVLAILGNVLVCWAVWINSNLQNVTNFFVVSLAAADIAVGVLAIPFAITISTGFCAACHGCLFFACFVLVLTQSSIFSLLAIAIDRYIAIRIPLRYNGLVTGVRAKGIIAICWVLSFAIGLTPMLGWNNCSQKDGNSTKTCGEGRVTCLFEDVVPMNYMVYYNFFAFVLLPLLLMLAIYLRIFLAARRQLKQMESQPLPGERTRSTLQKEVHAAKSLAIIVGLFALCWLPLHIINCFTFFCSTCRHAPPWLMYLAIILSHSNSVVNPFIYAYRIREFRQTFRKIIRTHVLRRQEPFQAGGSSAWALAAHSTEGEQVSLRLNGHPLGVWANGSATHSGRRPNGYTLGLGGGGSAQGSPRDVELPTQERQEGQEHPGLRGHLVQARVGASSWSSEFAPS

Adenosine receptor A3 = target: T2, Adenosine receptor A3 (Homo sapiens, UniProt P0DMS8); assay: Displacement of [3H]PSB-11 from human recombinant adenosine A3 receptor expressed in CHO cells; format: cell-based
T2 sequence (P0DMS8 whole entry): T1 sequence (whole entry)

Adenosine receptor A2b = target: T3, Adenosine receptor A2b (Homo sapiens, UniProt P29275); assay: Displacement of [3H]ZM241385 from human adenosine A2B receptor expressed in CHO cells; format: cell-based
T3 sequence (P29275 whole entry): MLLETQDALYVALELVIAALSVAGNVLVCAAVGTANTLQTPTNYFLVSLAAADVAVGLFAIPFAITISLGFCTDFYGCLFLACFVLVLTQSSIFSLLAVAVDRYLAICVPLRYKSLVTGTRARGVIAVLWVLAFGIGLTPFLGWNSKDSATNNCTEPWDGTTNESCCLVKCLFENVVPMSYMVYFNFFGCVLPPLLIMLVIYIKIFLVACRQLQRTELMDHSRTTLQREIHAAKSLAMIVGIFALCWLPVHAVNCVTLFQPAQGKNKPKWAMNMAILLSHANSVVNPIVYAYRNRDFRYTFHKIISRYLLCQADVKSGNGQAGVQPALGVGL

Mus musculus [16] = assay: Neurotoxicity in F1 albino mouse assessed as minimal motor impairment at 300 mg/kg, ip after 0.5 hrs by rotorod test; format: toxicity, organism-based; design: dose 300 mg/kg, route intraperitoneal; details: in vivo; procedure, shortened: as §2
Rattus norvegicus [17] = assay: Neurotoxicity in Sprague-Dawley albino rat assessed as minimal motor impairment at 30 mg/kg, po after 1 hr by rotorod test; format: toxicity, organism-based; design: dose 30 mg/kg, route oral; details: in vivo; procedure, shortened: as §1
Rattus norvegicus [18] = assay: Anticonvulsant activity in Sprague-Dawley albino rat assessed as protection against subcutaneous pentylenetetrazole-induced seizures at 50 mg/kg, po after 0.5 hrs; format: functional, organism-based; design: dose 50 mg/kg; procedure, shortened: as §1
Mus musculus [19] = assay: Anticonvulsant activity in F1 albino mouse assessed as protection against maximal electroshock-induced seizures at 300 mg/kg, ip after 4 hrs; format: functional, organism-based; design: dose 300 mg/kg; procedure, shortened: as §2
Rattus norvegicus [20] = assay: Anticonvulsant activity in Sprague-Dawley albino rat assessed as protection against maximal electroshock-induced seizures at 30 mg/kg, po after 2 hrs; format: functional, organism-based; design: dose 30 mg/kg; procedure, shortened: as §1
Mus musculus [21] = assay: Anticonvulsant activity in F1 albino mouse assessed as protection against maximal electroshock-induced seizures at 100 mg/kg, ip after 0.25 hrs; format: functional, organism-based; design: dose 100 mg/kg; procedure, shortened: as §2
Mus musculus [22] = assay: Anticonvulsant activity in F1 albino mouse assessed as protection against maximal electroshock-induced seizures at 300 mg/kg, ip after 1 hr; format: functional, organism-based; design: dose 300 mg/kg; procedure, shortened: as §2
Mus musculus [23] = assay: Neurotoxicity in F1 albino mouse assessed as minimal motor impairment at 300 mg/kg, ip after 0.25 hrs by rotorod test; format: toxicity, organism-based; design: dose 300 mg/kg, route intraperitoneal; details: in vivo; procedure, shortened: as §2

inhibition [4]: 1%
Ki (Adenosine receptor A2a [8]): 417 nM
Ratio Ki (Rattus norvegicus [11]): 2
Ki (Adenosine receptor A2a [15]): 980 nM
Ki (Adenosine receptor A3): > 10000 nM
Ki (Adenosine receptor A2b): 12500 nM
Structure (SMILES): Cn1c(=O)c2c(nc3n2CCCN3CC2CC2)n(C)c1=O
Activity (Rattus norvegicus [1]): inactive
Activity (Mus musculus [2]): Active
Activity (Mus musculus [3]): inactive
Activity (Mus musculus [5]): inactive
Activity (Mus musculus [6]): inactive
Activity (Mus musculus [7]): Active
Activity (Rattus norvegicus [9]): Non-toxic
Activity (Mus musculus [10]): Non-toxic
Activity (Rattus norvegicus [12]): Non-toxic
Activity (Rattus norvegicus [13]): Non-toxic
Activity (Rattus norvegicus [14]): inactive
Activity (Mus musculus [16]): Toxic
Activity (Rattus norvegicus [17]): Non-toxic
Activity (Rattus norvegicus [18]): inactive
Activity (Mus musculus [19]): inactive
Activity (Rattus norvegicus [20]): inactive
Activity (Mus musculus [21]): Active
Activity (Mus musculus [22]): inactive
Activity (Mus musculus [23]): Non-toxic
